From paper PMC8113979 (Inorganic chemistry, 2017)
Like-named read-outs stand apart in the source and are kept apart here.

How the values were obtained:
[1] = system: A549 (human lung cancer) cells; experiment: MTT cytotoxicity assay in A549 cells; type: cell-based
[2] = system: MRC-5 (human lung fibroblast) cells; experiment: MTT cytotoxicity assay in MRC-5 cells; type: cell-based; settings: read-out: IC50 MRC-5 Normoxia, MRC-5 normal lung fibroblasts
[3] = N-methylimidazole challenge; type: physicochemical; settings: 1 mM complex, 5 mM N-methylimidazole, pH 7.4 PBS, 37 °C, 24 h
Method in brief: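 Complex at 1 mM final in pH 7.4 PBS with 5 mM N-methylimidazole as competing ligand. Analysed by RP-HPLC right after mixing, then again after 24 h at 37 °C. C18 column (250 × 4.6 mm, 5 μm), 1 mL/min, UV at 220 and 260 nm. Gradient: 10% MeOH/water with 0.1% TFA for 5 min, then linear to 100% MeOH (0.1% TFA) over 20 min. Starting, mono- and disubstituted species quantified from peak areas.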

[4] = Cyclic voltammetry in anhydrous DMF; type: physicochemical; settings: vs SCE, glassy carbon, 0.10 M TBAP, 100 mV/s, 25 °C; for Epc, Co(III/II): irreversible peak potential
hypoxic cells = settings: uptake, hypoxia vs normoxia; cited from earlier work
[5] = value reported for the hypoxia-imaging agent; cited from earlier work
HeLa and A549 cell lines = type: cell-based, human
[6] = observed in other studies; cited from earlier work
[7] = system: HeLa (human cervical cancer) cells; experiment: MTT cytotoxicity assay in HeLa cells; type: cell-based; settings: for IC50: Homo sapiens, HeLa
A549 cells = experiment: Cellular uptake of cobalt by GFAAS, normalised to protein; type: cell-based, human; settings: A549, 100 μM complex, 24 h
[8] = read-out: IC50 Without TM, A549, without tetrathiomolybdate

Row | SMILES | IC50 [2] | % Disubstituted [3] | % Intact [3] | % Monosubstituted [3] | E1/2,Co(II/I) [4] | Epc, Co(III/II) [4] | further results
1 | NC(=S)N/N=C/C=N/NC(N)=S [GTS, glyoxal bis(thiosemicarbazone)] | > 20 µM |  |  |  |  |  | IC50 [1, 8]: 0.02 ± 0.01 µM
2 | CC(=NN=C(N)[S-])C(C)=NN=C(N)[S-].O=[N+]([O-])[O-].[Co+3].c1c[nH]cn1.c1c[nH]cn1 [[Co(ATS)(Im)2]^+] |  | 46% | 11% | 43% | −1.19 V | −0.86 V | 
3 | CC(C=NN=C(N)[S-])=NN=C(N)[S-].O=[N+]([O-])[O-].[Co+3].c1c[nH]cn1.c1c[nH]cn1 [[Co(PTS)(Im)2]^+] |  | 54% | 7% | 39% | –1.12 V | –0.84 V | 
4 | CN=C([S-])N/N=C(C)/C(C)=N/NC([S-])=NC.[Cu+2] [[Cu(ATSM)]] |  |  |  |  |  |  | hypoxia selectivity (hypoxic cells): 5 ×; reduction potential [5]: −0.59 V
5 | [SH-].[SH-].[S]=[Mo]=[S] [TM, tetrathiomolybdate] |  |  |  |  |  |  | effect on cell viability ([1]; A549, 5 μM concentration): a TM does not affect the cell viability at 5 μM concentration.
6 | CC(=NN=C(N)[S-])C(C)=NN=C(N)[S-].N.N.O=[N+]([O-])[O-].[Co+3] [[Co(ATS)(NH3)2]^+] |  | 35% | 38% | 27% | −1.18 V | −1.10 V | 
7 | CC(C=NN=C(N)[S-])=NN=C(N)[S-].N.N.O=[N+]([O-])[O-].[Co+3] [[Co(PTS)(NH3)2]^+] |  | 22% | 56% | 22% | –1.11 V | –0.92 V | 
8 | N.N.[Cl][Pt][Cl] [Cisplatin, cisplatin] | 3.5 ± 1.2 µM |  |  |  |  |  | difference in activity under hypoxic versus normoxic conditions (HeLa and A549 cell lines): no difference
9 | Nc1n[n+]([O-])c2ccccc2[n+]1[O-] [Tirapazamine] |  |  |  |  |  |  | typical hypoxia selectivity index [6]: 10; IC50 ([1]; Homo sapiens, A549, read-out: IC50 A549 Hypoxia): 11 ± 6.5 µM; IC50 ([1]; Homo sapiens, A549, read-out: IC50 A549 Normoxia): 60 ± 5.4 µM; hypoxia selectivity index ([7]; HeLa cells, in our lab): 3.3; IC50 ([7]; read-out: IC50 HeLa Hypoxia): 13 ± 4.2 µM; IC50 ([7]; read-out: IC50 HeLa Normoxia): 44 ± 19 µM
10 | CC(=NN=C(N)[S-])C(C)=NN=C(N)[S-].NCc1ccccc1.NCc1ccccc1.O=[N+]([O-])[O-].[Co+3] [[Co(ATS)(BnA)2]^+] |  | 93% | 0% | 7% | −1.18 V | −0.83 V | 
11 | O=[N+]([O-])[O-].O=[N+]([O-])[O-].[Co+2] [Co(NO3)2, reference compound] | > 500 µM |  |  |  |  |  | Hypoxia/Normoxia Ratio of uptake (A549 cells): 0.88 ± 0.09; Co/Protein (Hypoxia) (A549 cells): 33 ± 3 pg/µg; Co/Protein (Normoxia) (A549 cells): 37 ± 2 pg/µg
12 | NC([S-])=NN=CC=NN=C(N)[S-].O=[N+]([O-])[O-].[Co+3].c1c[nH]cn1.c1c[nH]cn1 [[Co(GTS)(Im)2]^+] | > 250 µM | 58% | 6% |  | –1.00 V | –0.72 V | IC50 [1, 8]: 2.6 ± 0.4 µM; Hypoxia/Normoxia Ratio of uptake (A549 cells): 1.40 ± 0.09; Co/Protein (Hypoxia) (A549 cells): 20 ± 1 pg/µg; Co/Protein (Normoxia) (A549 cells): 15 ± 1 pg/µg
13 | CC(C=NN=C(N)[S-])=NN=C(N)[S-].NCc1ccccc1.NCc1ccccc1.O=[N+]([O-])[O-].[Co+3] [[Co(PTS)(BnA)2]^+] |  | 93% | 1% | 6% | –1.14 V | –0.84 V | 
